Assay results collected from several papers.
Read-out: cell growth or viability

Cc1cnc(CNC(=O)c2c(=O)c3ccc(N4CCCN(C)CC4)nc3n3c2sc2ccccc23)cn1 — IC50 (THLE3; imaging; 72 h): 2.49 µM
O=C(Nc1ccc(Cl)cc1)Nc1cccc(-c2cn(Cc3cccc(Cl)c3)nn2)c1 — IC50 (Huh-7; CCK-8; 72 h): 15.1 µM
O=[N+]([O-])c1ccc(O)c(C=NNc2ccc(Cl)cc2)c1 — IC50 (HEK-293T; MTT; 24 h): 11.4 µM
c1ccc(-c2noc(-c3nn(Cc4ccc5ccccc5c4)c4ccccc34)n2)cc1 — IC50 (HepG2; 48 h): 115 µM
COc1ccc(NC(=O)Nc2ccc(-c3cn(Cc4ccc(Br)cc4)nn3)cc2)cc1 — IC50 (Huh-7; CCK-8; 72 h): > 50 µM
O=[N+]([O-])c1cc(I)c(O)c(C=NNc2ccccc2)c1 — IC50 (HEK-293T; MTT; 24 h): 17 µM
COc1cccc2c1C(=O)c1c(O)c3c(c(O)c1C2=O)C[C@@](O)(C(=O)CO)C[C@@H]3O[C@H]1C[C@H](N)[C@H](O)[C@H](C)O1 — IC50 (Huh-7; ATP luminescence; 72 h): 0.6 µM
COc1ccc(NC(=O)Nc2ccc(-c3cn(Cc4ccc(Cl)cc4)nn3)cc2)cc1 — IC50 (Huh-7; CCK-8; 72 h): > 50 µM
COC(=O)c1ccc2c(c1)NC(=O)/C2=C(\Nc1ccc(N(C)C(=O)CN2CCN(C)CC2)cc1)c1ccccc1 — IC50 (HEK-293T; MTT; 24 h): 0.8 µM
COc1cccc2c1C(=O)c1c(O)c3c(c(O)c1C2=O)C[C@@](O)(C(=O)CO)C[C@@H]3O[C@H]1C[C@H](N)[C@H](O)[C@H](C)O1 — IC50 (HepG2; MTT): 31.2 µM
CN1CCN(c2ccc(Nc3c4ccccc4nc4ccccc34)cc2)CC1 — IC50 (THLE3; imaging; 72 h): 8.63 µM
COc1ccc(NC(=O)NCc2cn(Cc3ccc(Cl)cc3)nn2)cc1 — IC50 (Huh-7; CCK-8; 72 h): > 50 µM
O=[N+]([O-])c1ccc(O)c(C=NNc2ccc(C(F)(F)F)cc2)c1 — IC50 (HEK-293T; MTT; 24 h): 17 µM
COc1ccc(NC(=O)Nc2cccc(-c3cn(Cc4ccccc4C)nn3)c2)cc1 — IC50 (Huh-7; CCK-8; 72 h): 10.8 µM
COc1cccc2c1C(=O)c1c(O)c3c(c(O)c1C2=O)C[C@@](O)(C(=O)CO)C[C@@H]3O[C@H]1C[C@H](N)[C@H](O)[C@H](C)O1 — IC50 (Ramos; 96 h): 0.0117 µM
COc1ccc(NC(=O)Nc2cccc(-c3cn(Cc4cccc(Cl)c4)nn3)c2)cc1 — IC50 (Huh-7; CCK-8; 72 h): 13.5 µM
O=[N+]([O-])c1cc(I)c(O)c(C=NNc2ccc(C(F)(F)F)cc2)c1 — IC50 (HEK-293T; MTT; 24 h): 8.11 µM
